Square brackets hold non-standard residues; d marks the D form. Peptide text beside a SMILES is read from it. * marks the point of attachment. αMeF = C[C@](N)(Cc1ccccc1)C(=O)O; Phe(ol) = N[C@H](CO)Cc1ccccc1; X1 = CC(=O)[C@H](Cc1ccccc1)N*
Assays:
Rattus norvegicus [1] = organism: Rattus norvegicus; experiment: Compound was tested for oxytocic response in rat; type: functional
Rattus norvegicus [2] = organism: Rattus norvegicus; experiment: Compound was tested for pressor response in rat; type: functional
How it was run: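 Urethane-anesthetized male Zivic-Miller rats; blood pressure recorded from the cannulated left femoral artery via a linear core transducer. Peptides were injected into the cannulated right jugular vein with an automatic dispensing syringe. An AII dose-response curve was run before and after each analogue, so each animal served as its own control. Dose-response data are given as mean ± SEM, with the number of animals stated.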

Compound	Activity (Rattus norvegicus [1]) [%]	Activity (Rattus norvegicus [2]) [%]
CC(=O)N[C@@H](CC(N)=O)C(=O)N[C@@H](CCCN=C(N)N)C(=O)N[C@H](C(=O)N[C@@H](Cc1ccc(O)cc1)C(=O)N[C@H](C(=O)N[C@@H](Cc1c[nH]cn1)C(=O)N1CCC[C@H]1C(=O)N[C@@H](Cc1ccccc1)C(C)=O)C(C)C)C(C)C (Ac-NRVYVHP-X1)	0.4	0.03
COC(=O)[C@](C)(Cc1ccccc1)NC(=O)[C@@H]1CCCN1C(=O)[C@H](Cc1c[nH]cn1)NC(=O)[C@@H](NC(=O)[C@H](Cc1ccc(O)cc1)NC(=O)[C@@H](NC(=O)[C@H](CCCN=C(N)N)NC(=O)[C@H](CC(N)=O)NC(C)=O)C(C)C)C(C)C (Ac-NRVYVHP[αMeF]-OMe)	0.002	0.001
H-NRVYVHPF-OH [ANGIOTENSIN AMIDE]	100	100
CC(=O)N[C@@H](CC(N)=O)C(=O)N[C@@H](CCCN=C(N)N)C(=O)N[C@H](C(=O)N[C@@H](Cc1ccc(O)cc1)C(=O)N[C@H](C(=O)N[C@@H](Cc1c[nH]cn1)C(=O)N1CCC[C@H]1C(=O)N[C@H](CO)Cc1ccccc1)C(C)C)C(C)C (Ac-NRVYVHP[Phe(ol)])	0.09	0.001
COC(=O)[C@H](Cc1ccccc1)NC(=O)[C@@H]1CCCN1C(=O)[C@H](Cc1c[nH]cn1)NC(=O)[C@@H](NC(=O)[C@H](Cc1ccc(O)cc1)NC(=O)[C@@H](NC(=O)[C@H](CCCN=C(N)N)NC(=O)[C@H](CC(N)=O)NC(C)=O)C(C)C)C(C)C (Ac-NRVYVHPF-OMe)	20	13
